Test results taken from the M2OR odorant receptor database.
Positions count from the first letter of the chain named.

Tests used:
Details in all cases: stereoisomer not certain
OR5M8 (Homo sapiens) = target: T1, OR5M8 (Homo sapiens) (UniProt Q8NGP6)
T1 sequence (whole entry): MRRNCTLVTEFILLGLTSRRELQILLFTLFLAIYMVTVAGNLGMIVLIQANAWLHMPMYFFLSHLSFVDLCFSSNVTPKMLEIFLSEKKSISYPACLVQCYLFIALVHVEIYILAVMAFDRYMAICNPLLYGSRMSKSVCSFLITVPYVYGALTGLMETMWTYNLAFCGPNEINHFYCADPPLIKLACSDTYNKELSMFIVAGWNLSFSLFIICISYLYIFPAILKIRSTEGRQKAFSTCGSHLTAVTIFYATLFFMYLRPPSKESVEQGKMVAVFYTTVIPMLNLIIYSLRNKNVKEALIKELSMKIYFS
Procedure, shortened: (§1)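 Transient luciferase assays in mammalian cell lines were common, though methods varied by source. The values come from published papers and their supplementary material, with extra details from the original authors when needed. Responsive refers to a measured signal the original authors judged statistically different from baseline, and non-responsive (inactive) to the remainder.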

OR5M9 (Homo sapiens) = target: T2, OR5M9 (Homo sapiens) (UniProt Q8NGP3)
T2 sequence (whole entry): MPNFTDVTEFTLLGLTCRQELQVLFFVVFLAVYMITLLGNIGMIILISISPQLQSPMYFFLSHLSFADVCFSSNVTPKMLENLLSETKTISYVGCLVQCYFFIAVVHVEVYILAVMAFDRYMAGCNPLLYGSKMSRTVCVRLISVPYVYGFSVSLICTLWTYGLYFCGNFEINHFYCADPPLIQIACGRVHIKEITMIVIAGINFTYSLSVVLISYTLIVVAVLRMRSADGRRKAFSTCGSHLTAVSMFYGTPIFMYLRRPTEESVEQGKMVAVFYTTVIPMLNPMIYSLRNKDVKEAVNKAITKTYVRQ
Procedure, shortened: as §1

OR5MA L2F C311H = tested on: T3, OR5MA L2F C311H
T3 sequence (whole entry): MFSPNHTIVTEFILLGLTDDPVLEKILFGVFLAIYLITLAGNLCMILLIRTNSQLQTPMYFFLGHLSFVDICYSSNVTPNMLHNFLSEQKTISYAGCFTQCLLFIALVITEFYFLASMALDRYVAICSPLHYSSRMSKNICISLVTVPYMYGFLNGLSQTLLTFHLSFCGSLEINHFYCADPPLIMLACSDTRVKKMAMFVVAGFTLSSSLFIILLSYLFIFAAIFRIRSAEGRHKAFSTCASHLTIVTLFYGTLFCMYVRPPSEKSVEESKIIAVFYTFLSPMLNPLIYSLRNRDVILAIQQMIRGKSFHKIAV
Procedure, shortened: as §1

OR5MA L2F Q54H C311H = tested on: T4, OR5MA L2F Q54H C311H
T4 sequence (whole entry): T3 sequence (whole entry) with Q54H
Procedure, shortened: as §1

OR5P2 (Homo sapiens) = target: T5, OR5P2 (Homo sapiens) (UniProt Q8WZ92)
T5 sequence (whole entry): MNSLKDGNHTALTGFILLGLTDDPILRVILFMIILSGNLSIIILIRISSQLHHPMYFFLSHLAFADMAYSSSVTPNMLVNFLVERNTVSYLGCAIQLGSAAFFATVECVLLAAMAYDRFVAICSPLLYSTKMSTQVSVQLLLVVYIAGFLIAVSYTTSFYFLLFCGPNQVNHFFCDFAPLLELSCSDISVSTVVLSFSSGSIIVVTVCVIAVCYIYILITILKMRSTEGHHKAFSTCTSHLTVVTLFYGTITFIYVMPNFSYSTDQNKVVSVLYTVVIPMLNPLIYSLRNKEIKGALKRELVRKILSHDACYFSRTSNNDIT
Procedure, shortened: as §1

OR5P3 (Homo sapiens) = target: T6, OR5P3 (Homo sapiens) (UniProt Q8WZ94)
T6 sequence (whole entry): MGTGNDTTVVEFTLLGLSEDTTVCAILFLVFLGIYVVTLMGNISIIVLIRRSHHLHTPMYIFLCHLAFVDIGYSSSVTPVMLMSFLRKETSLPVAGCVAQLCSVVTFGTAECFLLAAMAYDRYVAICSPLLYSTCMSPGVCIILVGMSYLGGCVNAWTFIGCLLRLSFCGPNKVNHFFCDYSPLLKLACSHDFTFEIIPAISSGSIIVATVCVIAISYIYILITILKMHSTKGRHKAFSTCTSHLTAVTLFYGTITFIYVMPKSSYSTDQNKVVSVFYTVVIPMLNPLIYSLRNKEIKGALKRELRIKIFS
Procedure, shortened: as §1

OR5P3 L301R = tested on: T7, OR5P3 L301R
T7 sequence (whole entry): T6 sequence (whole entry) with L301R
Procedure, shortened: as §1

OR5R1 C122R S128G F184L = tested on: T8, OR5R1 C122R S128G F184L
T8 sequence (whole entry): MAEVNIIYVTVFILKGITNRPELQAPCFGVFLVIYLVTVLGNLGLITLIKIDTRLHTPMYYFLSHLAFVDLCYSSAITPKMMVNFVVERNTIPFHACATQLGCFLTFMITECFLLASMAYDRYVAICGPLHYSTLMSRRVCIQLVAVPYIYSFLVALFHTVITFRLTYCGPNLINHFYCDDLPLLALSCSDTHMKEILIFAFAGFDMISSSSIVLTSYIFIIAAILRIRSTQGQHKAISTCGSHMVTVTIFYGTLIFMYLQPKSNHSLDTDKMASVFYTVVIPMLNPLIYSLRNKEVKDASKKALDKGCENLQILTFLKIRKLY
Procedure, shortened: as §1

OR5T1 (Homo sapiens) = target: T9, OR5T1 (Homo sapiens) (UniProt Q8NG75)
T9 sequence (whole entry): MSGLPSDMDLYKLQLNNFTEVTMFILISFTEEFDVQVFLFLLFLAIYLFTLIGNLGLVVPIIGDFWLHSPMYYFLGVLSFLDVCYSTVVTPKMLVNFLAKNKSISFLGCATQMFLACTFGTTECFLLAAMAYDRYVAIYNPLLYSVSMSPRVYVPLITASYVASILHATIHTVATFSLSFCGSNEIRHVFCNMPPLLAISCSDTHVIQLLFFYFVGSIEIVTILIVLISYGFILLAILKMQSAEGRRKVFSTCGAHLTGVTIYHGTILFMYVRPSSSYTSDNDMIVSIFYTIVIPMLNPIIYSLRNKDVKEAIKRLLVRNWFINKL
Procedure, shortened: as §1

OR5T2 (Homo sapiens) = target: T10, OR5T2 (Homo sapiens) (UniProt Q8NGG2)
T10 sequence (whole entry): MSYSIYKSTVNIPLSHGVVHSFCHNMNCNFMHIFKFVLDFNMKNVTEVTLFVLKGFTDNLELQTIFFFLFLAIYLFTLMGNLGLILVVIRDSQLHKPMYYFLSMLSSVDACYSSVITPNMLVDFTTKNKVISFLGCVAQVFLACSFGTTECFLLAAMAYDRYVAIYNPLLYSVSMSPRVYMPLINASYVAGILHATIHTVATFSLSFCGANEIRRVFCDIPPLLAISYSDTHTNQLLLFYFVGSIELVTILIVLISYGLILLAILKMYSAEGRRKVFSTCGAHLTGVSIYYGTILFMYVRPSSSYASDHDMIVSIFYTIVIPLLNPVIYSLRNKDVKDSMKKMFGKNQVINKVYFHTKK
Procedure, shortened: as §1

OR5T2 S4G = tested on: T11, OR5T2 S4G
T11 sequence (whole entry): T10 sequence (whole entry) with S4G
Procedure, shortened: as §1

OR5T3 (Homo sapiens) = target: T12, OR5T3 (Homo sapiens) (UniProt Q8NGG3)
T12 sequence (whole entry): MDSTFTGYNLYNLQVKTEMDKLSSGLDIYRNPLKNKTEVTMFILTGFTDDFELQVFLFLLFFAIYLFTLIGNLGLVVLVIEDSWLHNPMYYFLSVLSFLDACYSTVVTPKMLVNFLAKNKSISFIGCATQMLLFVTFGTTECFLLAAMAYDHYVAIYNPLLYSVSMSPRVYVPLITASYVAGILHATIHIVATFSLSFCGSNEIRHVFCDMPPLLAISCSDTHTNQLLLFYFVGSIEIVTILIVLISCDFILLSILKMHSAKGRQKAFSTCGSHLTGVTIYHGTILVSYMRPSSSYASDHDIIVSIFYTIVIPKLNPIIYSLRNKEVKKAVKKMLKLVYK
Procedure, shortened: as §1

OR5V1 (Homo sapiens) = target: T13, OR5V1 (Homo sapiens) (UniProt Q9UGF6)
T13 sequence (whole entry): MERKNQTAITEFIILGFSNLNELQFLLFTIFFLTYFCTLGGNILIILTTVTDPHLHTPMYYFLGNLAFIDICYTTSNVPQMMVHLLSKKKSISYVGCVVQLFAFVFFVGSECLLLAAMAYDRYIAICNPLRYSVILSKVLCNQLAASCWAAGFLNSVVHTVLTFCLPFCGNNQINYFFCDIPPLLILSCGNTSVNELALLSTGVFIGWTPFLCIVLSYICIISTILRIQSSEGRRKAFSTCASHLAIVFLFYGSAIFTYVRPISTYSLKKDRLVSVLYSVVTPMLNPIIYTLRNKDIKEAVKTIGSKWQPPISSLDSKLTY
Procedure, shortened: as §1

OR5W2 (Homo sapiens) = target: T14, OR5W2 (Homo sapiens) (UniProt Q8NH69)
T14 sequence (whole entry): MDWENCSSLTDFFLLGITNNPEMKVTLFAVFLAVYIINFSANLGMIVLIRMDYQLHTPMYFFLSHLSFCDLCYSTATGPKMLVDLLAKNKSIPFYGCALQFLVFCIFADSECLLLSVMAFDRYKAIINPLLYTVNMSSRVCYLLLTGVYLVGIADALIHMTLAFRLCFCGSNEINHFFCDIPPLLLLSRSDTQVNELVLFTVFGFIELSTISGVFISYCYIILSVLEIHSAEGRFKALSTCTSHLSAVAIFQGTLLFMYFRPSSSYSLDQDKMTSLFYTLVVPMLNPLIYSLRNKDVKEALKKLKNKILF
Procedure, shortened: as §1

OR5W2 R189C = tested on: T15, OR5W2 R189C
T15 sequence (whole entry): T14 sequence (whole entry) with R189C
Procedure, shortened: as §1

OR6A2 (Homo sapiens) = target: T16, OR6A2 (Homo sapiens) (UniProt O95222)
T16 sequence (whole entry): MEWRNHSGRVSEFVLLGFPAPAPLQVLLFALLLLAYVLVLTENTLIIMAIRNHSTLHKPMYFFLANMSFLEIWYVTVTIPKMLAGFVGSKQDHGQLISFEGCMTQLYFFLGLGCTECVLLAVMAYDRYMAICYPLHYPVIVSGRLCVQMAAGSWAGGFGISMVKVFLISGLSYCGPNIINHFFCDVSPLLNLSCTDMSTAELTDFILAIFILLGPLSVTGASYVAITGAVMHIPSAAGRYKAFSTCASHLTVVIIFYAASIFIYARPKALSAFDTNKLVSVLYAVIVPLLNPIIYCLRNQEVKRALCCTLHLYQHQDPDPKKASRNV
Procedure, shortened: as §1

OR6A2 I50V = tested on: T17, OR6A2 I50V
T17 sequence (whole entry): T16 sequence (whole entry) with I50V
Procedure, shortened: as §1

OR6B1 (Homo sapiens) = target: T18, OR6B1 (Homo sapiens) (UniProt O95007)
T18 sequence (whole entry): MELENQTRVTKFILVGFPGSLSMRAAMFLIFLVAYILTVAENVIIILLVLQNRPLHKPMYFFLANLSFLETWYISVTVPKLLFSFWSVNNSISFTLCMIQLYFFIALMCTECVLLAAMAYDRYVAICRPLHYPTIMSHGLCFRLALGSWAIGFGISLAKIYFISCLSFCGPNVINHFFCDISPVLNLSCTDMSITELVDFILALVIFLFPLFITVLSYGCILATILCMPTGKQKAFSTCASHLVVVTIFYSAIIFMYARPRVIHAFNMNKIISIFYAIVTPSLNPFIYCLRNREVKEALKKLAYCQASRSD
Procedure, shortened: as §1

OR6B2 (Homo sapiens) = target: T19, OR6B2 (Homo sapiens) (UniProt Q6IFH4)
T19 sequence (whole entry): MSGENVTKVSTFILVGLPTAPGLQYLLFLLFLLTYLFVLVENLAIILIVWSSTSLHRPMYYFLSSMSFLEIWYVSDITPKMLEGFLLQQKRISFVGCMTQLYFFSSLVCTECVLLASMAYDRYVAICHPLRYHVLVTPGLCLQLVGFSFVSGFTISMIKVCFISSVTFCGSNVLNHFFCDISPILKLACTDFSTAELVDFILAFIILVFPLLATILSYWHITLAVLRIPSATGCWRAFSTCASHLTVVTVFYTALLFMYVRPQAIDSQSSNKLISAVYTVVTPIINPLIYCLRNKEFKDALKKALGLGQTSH
Procedure, shortened: as §1

OR6B2 R122C C179R = tested on: T20, OR6B2 R122C C179R
T20 sequence (whole entry): T19 sequence (whole entry) with R122C, C179R
Procedure, shortened: as §1

Measured: odorant receptor agonist call;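 further: active if original authors judged signal statistically different from baseline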

CC1=NC(C)C(C)S1 (centres undefined)
inactive: OR5M8 (Homo sapiens) | OR5M9 (Homo sapiens) | OR5MA L2F C311H | OR5MA L2F Q54H C311H | OR5P2 (Homo sapiens) | OR5P3 (Homo sapiens) | OR5P3 L301R | OR5R1 C122R S128G F184L | OR5T1 (Homo sapiens) | OR5T2 (Homo sapiens) | OR5T2 S4G | OR5T3 (Homo sapiens) | OR5V1 (Homo sapiens) | OR5W2 (Homo sapiens) | OR5W2 R189C | OR6A2 (Homo sapiens) | OR6A2 I50V | OR6B1 (Homo sapiens) | OR6B2 (Homo sapiens) | OR6B2 R122C C179R

CCC(=O)C(=O)CC
inactive: OR5P3 (Homo sapiens)

CCCCCC(=O)C(C)C(C)=O (centres undefined)
inactive: OR5M8 (Homo sapiens) | OR5M9 (Homo sapiens) | OR5P2 (Homo sapiens) | OR5P3 (Homo sapiens) | OR5T1 (Homo sapiens) | OR5T2 (Homo sapiens) | OR5T3 (Homo sapiens) | OR5V1 (Homo sapiens) | OR5W2 (Homo sapiens) | OR6A2 (Homo sapiens) | OR6B1 (Homo sapiens) | OR6B2 (Homo sapiens)

CC(C)=CCCC(C)=CCO
inactive: OR5P3 (Homo sapiens)
